Activity calls are given as the source filed them. The rule behind the calls is not given here.
Columns and labels:
[1] = molecular target: T1, 5-hydroxytryptamine receptor 1A (Homo sapiens) (UniProt P08908); experiment: Intrinsic activity at human recombinant 5-HT1A receptor expressed in HEK293 cells by [S35]GTPgammaS binding assay relative to 5-HT; type: functional, cell-based
T1 sequence (whole entry): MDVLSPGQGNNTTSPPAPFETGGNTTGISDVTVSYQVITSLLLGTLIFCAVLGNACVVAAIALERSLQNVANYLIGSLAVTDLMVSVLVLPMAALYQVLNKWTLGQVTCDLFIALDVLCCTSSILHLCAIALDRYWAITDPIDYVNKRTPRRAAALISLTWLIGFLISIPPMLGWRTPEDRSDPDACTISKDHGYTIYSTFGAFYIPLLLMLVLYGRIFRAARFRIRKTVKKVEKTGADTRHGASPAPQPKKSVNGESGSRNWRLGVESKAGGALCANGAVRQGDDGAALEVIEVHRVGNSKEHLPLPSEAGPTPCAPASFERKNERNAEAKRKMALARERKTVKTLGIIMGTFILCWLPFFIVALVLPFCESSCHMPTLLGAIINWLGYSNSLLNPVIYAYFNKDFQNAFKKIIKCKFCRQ
How it was run: (§1)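 [35S]-GTPγS binding in membranes from 10^6 cells (HEK293 for 5-HT1A; CHO for 5-HT1B, 5-HT1D), preincubated 30 min at 30 °C with compound in 20 mM HEPES pH 7.4, 3 mM MgCl2, 100 mM NaCl, 10 μM GDP, 0.2 mM ascorbate. 100 pM [35S]-GTPγS added, 30 min more at 30 °C; nonspecific with 20 μM GTPγS; filtration and scintillation counting.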

[2] = molecular target: T2, 5-hydroxytryptamine receptor 1B (Homo sapiens, UniProt P28222); experiment: Intrinsic activity at human recombinant 5-HT1B receptor expressed in CHO cells by [S35]GTPgammaS binding assay relative to 5-HT; type: functional, cell-based; how it was run: as §1
T2 sequence (P28222 whole entry): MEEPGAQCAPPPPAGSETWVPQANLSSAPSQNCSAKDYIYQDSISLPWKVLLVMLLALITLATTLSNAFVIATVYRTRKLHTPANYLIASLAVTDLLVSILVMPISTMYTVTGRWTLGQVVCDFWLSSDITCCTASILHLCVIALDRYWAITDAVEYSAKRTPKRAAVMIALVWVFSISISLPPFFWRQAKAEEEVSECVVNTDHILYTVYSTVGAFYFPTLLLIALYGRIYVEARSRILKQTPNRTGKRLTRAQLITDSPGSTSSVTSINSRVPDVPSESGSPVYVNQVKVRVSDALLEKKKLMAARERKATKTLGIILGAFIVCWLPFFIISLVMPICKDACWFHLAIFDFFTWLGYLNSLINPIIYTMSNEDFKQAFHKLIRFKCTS

[3] = molecular target: T3, 5-hydroxytryptamine receptor 1A (Homo sapiens, UniProt P08908); experiment: Displacement of [3H]WAY100635 from human recombinant 5-HT1A receptor expressed in CHO cells; type: cell-based
T3 sequence (P08908 whole entry): T1 sequence (whole entry)

[4] = molecular target: T2, 5-hydroxytryptamine receptor 1B; experiment: Displacement of [3H]5-HT from human recombinant 5-HT1B receptor expressed in CHO cells; type: cell-based
[5] = molecular target: T4, 5-hydroxytryptamine receptor 1D (Homo sapiens, UniProt P28221); experiment: Displacement of [3H]5-HT from human recombinant 5-HT1D receptor expressed in CHO cells; type: cell-based
T4 sequence (P28221 whole entry): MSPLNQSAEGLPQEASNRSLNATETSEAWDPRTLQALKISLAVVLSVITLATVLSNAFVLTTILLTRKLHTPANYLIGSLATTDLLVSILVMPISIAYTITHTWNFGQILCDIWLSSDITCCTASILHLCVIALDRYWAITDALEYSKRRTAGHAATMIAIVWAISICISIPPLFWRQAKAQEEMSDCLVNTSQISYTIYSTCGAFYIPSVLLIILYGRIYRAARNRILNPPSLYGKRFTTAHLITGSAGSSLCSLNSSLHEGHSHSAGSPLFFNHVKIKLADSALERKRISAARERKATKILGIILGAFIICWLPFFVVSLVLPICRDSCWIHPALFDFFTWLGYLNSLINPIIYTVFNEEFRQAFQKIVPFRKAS

[6] = molecular target: Sodium-dependent serotonin transporter (Rattus norvegicus, UniProt P31652); experiment: Inhibition of [3H]5-HT uptake at SERT in rat cortical synaptosomes; type: subcellular, Brain
Sodium-dependent serotonin transporter, sequence (P31652 whole entry): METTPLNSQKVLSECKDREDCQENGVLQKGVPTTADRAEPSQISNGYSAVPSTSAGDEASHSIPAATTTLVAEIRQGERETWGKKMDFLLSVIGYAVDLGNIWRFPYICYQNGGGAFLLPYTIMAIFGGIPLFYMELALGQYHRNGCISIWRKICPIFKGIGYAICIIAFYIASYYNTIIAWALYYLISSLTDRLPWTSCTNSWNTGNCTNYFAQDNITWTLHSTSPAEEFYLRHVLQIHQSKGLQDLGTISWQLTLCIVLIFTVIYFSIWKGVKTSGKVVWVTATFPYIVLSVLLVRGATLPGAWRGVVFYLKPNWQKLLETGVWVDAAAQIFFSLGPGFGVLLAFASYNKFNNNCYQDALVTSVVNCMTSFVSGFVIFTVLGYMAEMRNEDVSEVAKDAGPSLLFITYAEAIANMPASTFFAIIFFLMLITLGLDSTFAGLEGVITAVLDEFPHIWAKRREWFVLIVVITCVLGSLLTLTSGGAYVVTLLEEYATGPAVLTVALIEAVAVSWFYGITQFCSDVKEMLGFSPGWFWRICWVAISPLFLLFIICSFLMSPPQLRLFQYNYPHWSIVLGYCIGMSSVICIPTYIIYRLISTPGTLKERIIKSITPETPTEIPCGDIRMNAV

[7] = molecular target: T4, 5-hydroxytryptamine receptor 1D; experiment: Inverse agonist activity at human recombinant 5-HT1D receptor expressed in CHO cells by [S35]GTPgammaS binding assay; type: functional, cell-based; how it was run: as §1
[8] = molecular target: T2, 5-hydroxytryptamine receptor 1B; experiment: Inverse agonist activity at human recombinant 5-HT1B receptor expressed in CHO cells by [S35]GTPgammaS binding assay; type: functional, cell-based; how it was run: as §1
[9] = molecular target: T1, 5-hydroxytryptamine receptor 1A (Homo sapiens); experiment: Inverse agonist activity at human recombinant 5-HT1A receptor expressed in HEK293 cells by [S35]GTPgammaS binding assay; type: functional, cell-based; how it was run: as §1
[10] = molecular target: Voltage-gated inwardly rectifying potassium channel KCNH2 (Homo sapiens, UniProt Q12809); experiment: Displacement of [3H]dofetilide from human ERG by SPA
[11] = molecular target: T4, 5-hydroxytryptamine receptor 1D; experiment: Intrinsic activity at human recombinant 5-HT1D receptor expressed in CHO cells by [S35]GTPgammaS binding assay relative to 5-HT; type: functional, cell-based; how it was run: as §1
[12] = molecular target: 5-hydroxytryptamine receptor 2A (Homo sapiens, UniProt P28223); experiment: Binding affinity to human recombinant 5-HT2A receptor by radioligand displacement assay
5-hydroxytryptamine receptor 2A, sequence (P28223 whole entry): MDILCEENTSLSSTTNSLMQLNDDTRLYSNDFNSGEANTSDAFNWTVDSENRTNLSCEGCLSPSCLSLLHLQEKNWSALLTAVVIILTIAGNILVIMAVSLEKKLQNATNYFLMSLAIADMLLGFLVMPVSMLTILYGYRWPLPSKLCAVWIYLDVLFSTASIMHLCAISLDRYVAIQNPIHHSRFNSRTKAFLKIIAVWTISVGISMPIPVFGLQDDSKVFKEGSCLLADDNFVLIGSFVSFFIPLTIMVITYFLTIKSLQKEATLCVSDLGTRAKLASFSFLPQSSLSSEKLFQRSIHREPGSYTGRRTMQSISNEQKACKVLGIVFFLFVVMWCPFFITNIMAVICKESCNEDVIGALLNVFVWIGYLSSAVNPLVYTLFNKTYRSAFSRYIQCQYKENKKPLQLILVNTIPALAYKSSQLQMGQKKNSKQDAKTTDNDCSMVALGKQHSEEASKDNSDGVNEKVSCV

[13] = molecular target: 5-hydroxytryptamine receptor 2B (Homo sapiens, UniProt P41595); experiment: Binding affinity to human recombinant 5-HT2B receptor by radioligand displacement assay
5-hydroxytryptamine receptor 2B, sequence (P41595 whole entry): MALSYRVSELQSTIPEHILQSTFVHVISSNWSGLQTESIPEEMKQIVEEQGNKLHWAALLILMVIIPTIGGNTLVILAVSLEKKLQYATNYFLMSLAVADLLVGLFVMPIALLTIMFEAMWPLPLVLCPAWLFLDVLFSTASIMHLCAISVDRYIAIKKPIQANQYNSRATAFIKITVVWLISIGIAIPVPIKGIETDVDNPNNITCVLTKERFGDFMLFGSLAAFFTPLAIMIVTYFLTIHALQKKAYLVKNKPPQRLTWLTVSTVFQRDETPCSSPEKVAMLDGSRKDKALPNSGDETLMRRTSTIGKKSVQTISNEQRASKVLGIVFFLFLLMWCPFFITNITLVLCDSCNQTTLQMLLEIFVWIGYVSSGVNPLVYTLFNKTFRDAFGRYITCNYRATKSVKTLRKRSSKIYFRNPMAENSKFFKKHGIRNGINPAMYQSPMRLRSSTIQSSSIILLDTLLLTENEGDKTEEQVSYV

[14] = molecular target: T5, 5-hydroxytryptamine receptor 2C (Homo sapiens, UniProt P28335); experiment: Binding affinity to human recombinant 5-HT2C receptor by radioligand displacement assay
T5 sequence (P28335 whole entry): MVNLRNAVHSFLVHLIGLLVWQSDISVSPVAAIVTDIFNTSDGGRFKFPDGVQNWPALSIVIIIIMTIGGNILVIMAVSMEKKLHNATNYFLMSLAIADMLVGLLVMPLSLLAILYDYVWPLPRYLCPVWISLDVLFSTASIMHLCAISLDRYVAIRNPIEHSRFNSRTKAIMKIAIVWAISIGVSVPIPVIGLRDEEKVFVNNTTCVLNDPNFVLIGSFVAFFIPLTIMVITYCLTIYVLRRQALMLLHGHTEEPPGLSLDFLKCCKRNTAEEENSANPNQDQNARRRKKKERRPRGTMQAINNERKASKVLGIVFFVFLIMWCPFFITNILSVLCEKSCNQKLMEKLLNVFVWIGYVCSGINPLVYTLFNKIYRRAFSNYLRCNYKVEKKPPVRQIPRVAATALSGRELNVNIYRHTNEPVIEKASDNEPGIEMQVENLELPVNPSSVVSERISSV

[15] = molecular target: 5-hydroxytryptamine receptor 6 (Homo sapiens, UniProt P50406); experiment: Binding affinity to human recombinant 5-HT6 receptor by radioligand displacement assay
5-hydroxytryptamine receptor 6, sequence (P50406 whole entry): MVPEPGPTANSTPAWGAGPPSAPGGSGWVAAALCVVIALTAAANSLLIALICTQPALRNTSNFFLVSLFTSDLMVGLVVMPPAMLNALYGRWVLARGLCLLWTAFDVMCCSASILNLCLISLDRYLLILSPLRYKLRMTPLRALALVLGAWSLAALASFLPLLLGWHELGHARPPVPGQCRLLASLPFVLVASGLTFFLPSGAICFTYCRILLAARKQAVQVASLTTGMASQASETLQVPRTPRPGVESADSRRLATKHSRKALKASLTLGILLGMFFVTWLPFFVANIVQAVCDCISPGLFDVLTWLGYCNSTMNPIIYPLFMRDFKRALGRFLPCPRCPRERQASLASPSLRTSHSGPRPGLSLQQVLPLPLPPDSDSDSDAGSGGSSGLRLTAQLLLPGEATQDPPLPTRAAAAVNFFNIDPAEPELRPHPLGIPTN

[16] = molecular target: 5-hydroxytryptamine receptor 7 (Homo sapiens, UniProt P34969); experiment: Binding affinity to human recombinant 5-HT7 receptor by radioligand displacement assay
5-hydroxytryptamine receptor 7, sequence (P34969 whole entry): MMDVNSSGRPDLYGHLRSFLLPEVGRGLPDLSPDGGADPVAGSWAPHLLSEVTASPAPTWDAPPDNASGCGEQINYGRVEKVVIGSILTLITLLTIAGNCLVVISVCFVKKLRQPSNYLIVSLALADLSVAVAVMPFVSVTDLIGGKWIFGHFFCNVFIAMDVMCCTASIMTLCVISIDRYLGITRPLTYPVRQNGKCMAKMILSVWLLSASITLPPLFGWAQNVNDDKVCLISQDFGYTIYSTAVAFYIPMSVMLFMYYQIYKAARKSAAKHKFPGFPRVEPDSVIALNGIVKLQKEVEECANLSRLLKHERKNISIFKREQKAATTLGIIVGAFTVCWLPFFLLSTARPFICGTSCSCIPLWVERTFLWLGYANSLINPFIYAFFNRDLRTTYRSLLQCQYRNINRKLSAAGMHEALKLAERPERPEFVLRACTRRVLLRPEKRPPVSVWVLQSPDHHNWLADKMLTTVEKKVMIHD

[17] = molecular target: D(2) dopamine receptor (Homo sapiens, UniProt P14416); experiment: Binding affinity to human recombinant dopamine D2 receptor by radioligand displacement assay
D(2) dopamine receptor, sequence (P14416 whole entry): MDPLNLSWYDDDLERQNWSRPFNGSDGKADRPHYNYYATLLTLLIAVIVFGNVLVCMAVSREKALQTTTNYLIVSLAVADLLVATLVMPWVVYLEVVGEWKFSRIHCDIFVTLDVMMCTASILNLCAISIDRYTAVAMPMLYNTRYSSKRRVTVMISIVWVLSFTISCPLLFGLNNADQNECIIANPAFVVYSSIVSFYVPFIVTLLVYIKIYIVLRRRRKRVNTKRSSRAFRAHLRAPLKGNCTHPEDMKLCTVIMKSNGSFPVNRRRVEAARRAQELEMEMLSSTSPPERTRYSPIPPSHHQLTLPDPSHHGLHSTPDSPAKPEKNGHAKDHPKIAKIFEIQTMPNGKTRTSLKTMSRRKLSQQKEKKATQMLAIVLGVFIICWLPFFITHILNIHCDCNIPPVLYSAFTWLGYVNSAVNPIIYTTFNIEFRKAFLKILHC

[18] = molecular target: D(3) dopamine receptor (Homo sapiens, UniProt P35462); experiment: Binding affinity to human recombinant dopamine D3 receptor by radioligand displacement assay
D(3) dopamine receptor, sequence (P35462 whole entry): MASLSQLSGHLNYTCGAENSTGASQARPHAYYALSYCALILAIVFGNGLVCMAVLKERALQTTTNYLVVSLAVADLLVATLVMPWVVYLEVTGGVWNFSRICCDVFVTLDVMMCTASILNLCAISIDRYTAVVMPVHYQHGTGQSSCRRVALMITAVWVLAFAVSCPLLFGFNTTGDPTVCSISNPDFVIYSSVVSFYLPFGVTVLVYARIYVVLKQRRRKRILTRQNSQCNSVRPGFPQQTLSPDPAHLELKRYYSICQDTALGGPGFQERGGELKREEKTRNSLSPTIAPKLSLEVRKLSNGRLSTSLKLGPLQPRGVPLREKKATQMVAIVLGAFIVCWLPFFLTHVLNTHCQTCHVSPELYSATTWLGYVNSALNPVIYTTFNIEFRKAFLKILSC

Row | SMILES | Ki [3] | Ki [4] | Ki [5] | Ki [6] | Activity [8] | Activity [9] | further results
1 | Cc1ccc2c(N3CCN(CCc4ccc5c(c4)NC(=O)CO5)CC3)cccc2n1 |  |  |  |  |  |  | Intrinsic activity [1]: 0.2; Intrinsic activity [2]: 0.1
2 | Cc1ccc2c(N3CCN(CCc4cccc(NC(=O)NC(C)(C)C)c4)CC3)cccc2n1 | 7.94 nM | 3.98 nM | 0.251 nM | 794 nM |  |  | 
3 | Cc1ccc2c(N3CCN(CCc4cccc(N)c4)CC3)cccc2n1 | 15.8 nM | 7.94 nM | 0.501 nM |  |  |  | 
4 | Cc1ccc2c(N3CCN(CCc4cccc(NC(=O)C(C)(C)C)c4)CC3)cccc2n1 | 6.31 nM | 2 nM | 0.316 nM | 1580 nM | Active | Active | Activity [7]: Active
5 | COc1ccc(C(=O)Nc2cccc(CCN3CCN(c4cccc5nc(C)ccc45)CC3)c2)cc1 | 3.16 nM | 3.98 nM | 0.501 nM | 1260 nM | Active | Active | Activity [7]: Active
6 | Cc1ccc2c(N3CCN(CCc4cccc(NC(=O)Nc5ccc(F)cc5)c4)CC3)cccc2n1 | 2.51 nM | 3.16 nM | 0.501 nM | 1260 nM |  |  | 
7 | Cc1ccc2c(N3CCN(CCc4cccc(NC(=O)Nc5ccccc5F)c4)CC3)cccc2n1 | 3.16 nM | 1 nM | 0.2 nM | 2000 nM |  |  | 
8 | Cc1ccc2c(OCCN3CCC(Cc4cccc(NS(C)(=O)=O)c4)CC3)cccc2n1 |  |  |  |  |  | Active | Intrinsic activity [2]: 0.3; Intrinsic activity [11]: 0
9 | Cc1ccc2c(N3CCN(CCc4cccc(NC(=O)Nc5cccc(F)c5)c4)CC3)cccc2n1 | 3.98 nM | 3.98 nM | 0.631 nM | 2510 nM | Active |  | Intrinsic activity [1]: 0; Intrinsic activity [11]: 0
10 | CCCNC(=O)Nc1cccc(CCN2CCN(c3cccc4nc(C)ccc34)CC2)c1 | 5.01 nM | 2 nM | 0.158 nM | 794 nM |  |  | 
11 | COc1cccc(C(=O)Nc2cccc(CCN3CCN(c4cccc5nc(C)ccc45)CC3)c2)c1 | 2 nM | 1.58 nM | 0.158 nM | 1260 nM |  |  | 
12 | Cc1ccc2c(N3CCN(CCc4cccc(N5CCCNC5=O)c4)CC3)cccc2n1 | 3.16 nM | 39.8 nM | 0.316 nM |  |  |  | 
13 | Cc1ccc2c(N3CCN(CCc4cccc(N5CCCOC5=O)c4)CC3)cccc2n1 | 2.51 nM | 31.6 nM | 0.251 nM |  |  |  | 
14 | Cc1ccc2c(N3CCN(CCc4cccc(N5C(=O)CCC5=O)c4)CC3)cccc2n1 | 3.16 nM | 39.8 nM | 1.58 nM | 20000 nM |  |  | 
15 | Cc1ccc2c(N3CCN(CCc4cccc(NC(=O)C(C)C)c4)CC3)cccc2n1 | 2 nM | 1.58 nM | 0.158 nM | 1260 nM | Active | Active | Activity [7]: Active
16 | COc1ccccc1C(=O)Nc1cccc(CCN2CCN(c3cccc4nc(C)ccc34)CC2)c1 | 2.51 nM | 3.98 nM | 0.631 nM | 794 nM |  |  | 

Continued, in another order:

Row | Ki [3] | Ki [4] | Ki [5] | Ki [6] | Activity [8] | Activity [9] | SMILES | further results
17 | 2 nM | 1.26 nM | 0.2 nM | 1260 nM | Active |  | CCC(=O)Nc1cccc(CCN2CCN(c3cccc4nc(C)ccc34)CC2)c1 | Intrinsic activity [1]: 0; Activity [7]: Active
18 | 0.794 nM | 3.16 nM | 0.398 nM | 501 nM | Active | Active | Cc1ccc2c(N3CCN(CCc4cccc(NC(=O)c5csc(C)n5)c4)CC3)cccc2n1 | Activity [7]: Active; Ki [10]: 316 nM
19 | 0.631 nM | 3.16 nM | 0.316 nM | 631 nM | Active | Active | Cc1ccc2c(N3CCN(CCc4cccc(NC(=O)c5cccc(F)c5)c4)CC3)cccc2n1 | Activity [7]: Active
20 | 2 nM | 12.6 nM | 0.316 nM |  |  |  | CC(=O)N(C)c1cccc(CCN2CCN(c3cccc4nc(C)ccc34)CC2)c1 | Intrinsic activity [1]: 0.1; Intrinsic activity [2]: 0.2; Intrinsic activity [11]: 0
21 | 1 nM | 0.501 nM | 0.251 nM | 1260 nM |  |  | CC(=O)Nc1cccc(CCN2CCN(c3cccc4nc(C)ccc34)CC2)c1 | Ki [12]: 251 nM; Ki [13]: 158 nM; Ki [14]: 1000 nM; Ki [15]: > 3980 nM; Ki [16]: 63.1 nM; Ki [17]: 398 nM; Ki [18]: 158 nM
22 | 1.58 nM | 2 nM | 0.631 nM |  |  |  | CCCS(=O)(=O)Nc1cccc(CCN2CCN(c3cccc4nc(C)ccc34)CC2)c1 | 
23 | 1 nM | 3.16 nM | 0.251 nM | 631 nM |  | Active | Cc1ccc2c(N3CCN(CCc4cccc(NC(=O)c5ccccc5F)c4)CC3)cccc2n1 | Activity [7]: Active; Intrinsic activity [2]: 0
24 | 0.398 nM | 2 nM | 0.251 nM | 501 nM |  | Active | Cc1ccc2c(N3CCN(CCc4cccc(NC(=O)c5scnc5C)c4)CC3)cccc2n1 | Activity [7]: Active; Intrinsic activity [2]: 0
25 | 0.794 nM | 0.794 nM | 0.126 nM | 3160 nM |  |  | Cc1ccc2c(N3CCN(CCc4cccc(NS(C)(=O)=O)c4)CC3)cccc2n1 | Ki [10]: 501 nM; Ki [12]: 794 nM; Ki [13]: 398 nM; Ki [14]: 3160 nM; Ki [15]: > 2510 nM; Ki [16]: 100 nM; Ki [17]: 398 nM; Ki [18]: 200 nM
26 | 0.501 nM | 1.26 nM | 0.2 nM | 398 nM |  |  | Cc1ccc2c(N3CCN(CCc4cccc(NC(=O)c5cnccn5)c4)CC3)cccc2n1 | Ki [12]: 158 nM; Ki [13]: 794 nM; Ki [14]: > 1580 nM; Ki [15]: 794 nM; Ki [16]: 200 nM; Ki [17]: 200 nM; Ki [18]: 79.4 nM
27 | 1.26 nM | 5.01 nM | 0.398 nM | 794 nM | Active | Active | Cc1ccc2c(N3CCN(CCc4cccc(NC(=O)c5ccc(F)cc5)c4)CC3)cccc2n1 | Intrinsic activity [11]: 0
28 | 1.26 nM | 1.26 nM | 0.126 nM | 794 nM |  |  | CCOC(=O)Nc1cccc(CCN2CCN(c3cccc4nc(C)ccc34)CC2)c1 | 
29 | 0.501 nM | 1.58 nM | 0.158 nM | 316 nM |  |  | Cc1ccc2c(N3CCN(CCc4cccc(-n5cccn5)c4)CC3)cccc2n1 | Ki [12]: 398 nM; Ki [13]: 79.4 nM; Ki [14]: 2000 nM; Ki [15]: > 10000 nM; Ki [16]: 126 nM; Ki [17]: 398 nM; Ki [18]: 50.1 nM
30 | 0.398 nM |  | 0.251 nM | 501 nM | Active |  | COC(=O)Nc1cccc(CCN2CCN(c3cccc4nc(C)ccc34)CC2)c1 | Intrinsic activity [1]: 0; Intrinsic activity [11]: 0; Ki [12]: 200 nM; Ki [13]: 200 nM; Ki [14]: 794 nM; Ki [15]: > 1580 nM; Ki [16]: 25.1 nM; Ki [17]: 200 nM; Ki [18]: 100 nM

From ChEMBL document CHEMBL1629528 (J Med Chem, 2010)
